Source: ChEMBL document CHEMBL3853320, “Discovery of Imidazoquinolines as a Novel Class of Potent, Selective, and in Vivo Efficacious Cancer Osaka Thyroid (COT) Kinase Inhibitors” (J Med Chem, 2016)
Converted amounts (≈) assume the structure as drawn. The source made the active and inactive calls. No cut-off for these calls is given here.

Legend:
[1] = target: T1, Mitogen-activated protein kinase kinase kinase 8 (Homo sapiens, UniProt P41279); assay: Inhibition of human COT (66 to 395 residues) expressed in Sf21 cells using 5-Fluo-Ahx-AGAGSGQLIDSNleANSFVGTR-NH2 as substrate after 60 mins by caliper microfluidic mobility shift assay
[2] = Octanol-water partition coefficient, log P of the compound by shake-flask method; type: physicochemical
[3] = target: T1, Mitogen-activated protein kinase kinase kinase 8; assay: Inhibition of COT in LPS-stimulated human PBMC assessed as reduction in ERK1/2 phosphorylation incubated for 60 mins followed by LPS stimulation for 12 mins by flow cytometric analysis
Summary of the method: (§1)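 Primary human PBMCs were stimulated with LPS. Read-outs were pERK, TNFα release, or p65 phosphorylation, each reported as IC50.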

[4] = Protein binding in human plasma at 5 uM after 4 hrs by rapid equilibrium dialysis method; type: ADME, cell-free; conditions: read-out: PPB (converted)
[5] = Clearance in wild type Sprague-Dawley rat plasma at 1 mg/kg, iv; type: ADME, organism-based
Summary of the method: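 Male wild-type Sprague–Dawley rats were given 1 mg/kg intravenously. Clearance was derived from plasma.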

[6] = Metabolic stability in bile-duct cannulated Sprague-Dawley rat assessed as parent compound remaining in urine at 3 mg/kg, iv measured over 8 hrs post dose; type: ADME, organism-based; conditions: read-out: Stability
Summary of the method: (§2)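 Bile-duct cannulated rats dosed in vivo. Parent and metabolites in each matrix were expressed as relative peak areas of the drug-related components detected, at the stated sampling time or collection period post dose.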

[7] = Equilibrium solubility of the compound at pH 6.8 after 16 hrs by mass spectrometric analysis; type: physicochemical; conditions: buffer
[8] = Metabolic stability in Sprague-Dawley rat liver microsomes assessed as parent compound remaining at 5 uM after 1 hr in presence of NADPH by HPLC/MS analysis; type: ADME; conditions: read-out: Stability
[9] = target: T1, Mitogen-activated protein kinase kinase kinase 8; assay: Inhibition of COT in LPS-stimulated human PBMC assessed as reduction in TNFalpha release incubated for 1 hr followed by stimulation with LPS for 4 hrs by HTRF assay; summary of the method: as §1
[10] = Metabolic stability in bile-duct cannulated Sprague-Dawley rat assessed as parent compound remaining in blood at 3 mg/kg, iv measured 1 hr post dose; type: ADME, organism-based; conditions: read-out: Stability
[11] = Metabolic stability in bile-duct cannulated Sprague-Dawley rat assessed as parent compound remaining in bile at 3 mg/kg, iv measured over 8 hrs post dose; type: ADME, organism-based; conditions: read-out: Stability
[12] = Drug excretion in bile-duct cannulated Sprague-Dawley rat urine at 3 mg/kg, iv; type: ADME, organism-based; conditions: read-out: Drug excretion
[13] = Drug excretion in bile-duct cannulated Sprague-Dawley rat bile at 3 mg/kg, iv; type: ADME, organism-based; conditions: read-out: Drug excretion
[14] = Equilibrium solubility of the compound at pH 4 after 16 hrs by mass spectrometric analysis; type: physicochemical; conditions: buffer
[15] = target: T1, Mitogen-activated protein kinase kinase kinase 8; assay: Inhibition of COT in LPS-stimulated human whole blood assessed as reduction in TNFalpha release incubated for 30 mins followed by stimulation with LPS for 3 hrs by HTRF assay; type: tissue-based
Summary of the method: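 Human whole blood was stimulated with LPS, and TNFα release was measured as IC50.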

[16] = Metabolic stability in bile-duct cannulated Sprague-Dawley rat assessed as parent compound remaining in blood at 3 mg/kg, iv measured 4 hrs post dose; type: ADME, organism-based; conditions: read-out: Stability; summary of the method: as §2
[17] = Half life in wild type Sprague-Dawley rat liver microsomes at 5 uM preincubated for 3 mins followed by NADPH addition measured after 1 hr by HPLC/MS analysis; type: ADME
Canis familiaris = assay: Antiinflammatory activity in MSU-induced beagle dog acute synovitis model assessed as prevention of inflammation-driven lameness at 0.2 mg/kg, po administered once a week 3 hrs post MSU injection measured after 6 hrs post last dose; type: functional, organism-based; conditions: Canis lupus familiaris
Summary of the method: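 Lameness was induced in dogs by uric acid injection into the joint. Treatment was vehicle, test article at 5 or 15 mg/kg, or meloxicam 0.2 mg/kg. Vertical peak force of the affected limb was measured on a force plate while trotting. The read-out was the time after treatment for that force to recover to 60% of the value measured before lameness.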

[18] = Inhibition of MEK/ERK signaling pathway in TNFalpha-stimulated human A431 cells transfected with COT siRNA assessed as reduction in ERK1/2 phosphorylation incubated for 60 mins followed by stimulation with TNFalpha for 10 mins by Western blot analysis; type: cell-based; conditions: A-431
[19] = target: MAP kinase-interacting serine/threonine-protein kinase 2 (Homo sapiens, UniProt Q9HBH9); assay: Inhibition of MKNK2 (unknown origin) after 60 mins in presence of ATP by caliper microfluidic mobility shift assay
[20] = target: Receptor-type tyrosine-protein kinase FLT3 (Homo sapiens, UniProt P36888, D835Y); assay: Inhibition of FLT3 (563 to 993 residues) D835Y mutant (unknown origin) after 60 mins in presence of ATP by caliper microfluidic mobility shift assay
[21] = Inhibition of NFkappaB pathway in LPS-stimulated human PBMC assessed as reduction in p65 phosphorylation incubated for 60 mins followed by LPS stimulation for 12 mins by flow cytometric analysis analysis; summary of the method: as §1
[22] = Inhibition of MEK/ERK signaling pathway in EGF-stimulated human A431 cells transfected with COT siRNA assessed as reduction in ERK1/2 phosphorylation incubated for 60 mins followed by stimulation with EGF for 10 mins by Western blot analysis; type: cell-based; conditions: A-431
[23] = Drug level in bile-duct cannulated Sprague-Dawley rat urine treated with N-(1-morpholinopropan-2-yl)-6-(8-(pyridin-4-yl)-1H-imidazo[4,5-c][1,7]naphthyridin-1-yl)benzo[d]thiazol-2-amine at 3 mg/kg, iv measured over 8 hrs post dose; type: ADME, organism-based; conditions: in vivo
[24] = Drug level in bile-duct cannulated Sprague-Dawley rat bile treated with N-(1-morpholinopropan-2-yl)-6-(8-(pyridin-4-yl)-1H-imidazo[4,5-c][1,7]naphthyridin-1-yl)benzo[d]thiazol-2-amine at 3 mg/kg, iv measured over 8 hrs post dose; type: ADME, organism-based; conditions: in vivo
[25] = Drug level in bile-duct cannulated Sprague-Dawley rat feces treated with N-(1-morpholinopropan-2-yl)-6-(8-(pyridin-4-yl)-1H-imidazo[4,5-c][1,7]naphthyridin-1-yl)benzo[d]thiazol-2-amine at 3 mg/kg, iv measured over 8 hrs post dose; type: ADME, organism-based; conditions: in vivo
[26] = Drug level in bile-duct cannulated Sprague-Dawley rat blood treated with N-(1-morpholinopropan-2-yl)-6-(8-(pyridin-4-yl)-1H-imidazo[4,5-c][1,7]naphthyridin-1-yl)benzo[d]thiazol-2-amine at 3 mg/kg, iv measured 1 to 4 hrs post dose; type: ADME, organism-based; conditions: in vivo
[27] = Drug level in bile-duct cannulated Sprague-Dawley rat bile treated with N-(1-morpholinopropan-2-yl)-6-(8-(thiophen-2-yl)-1H-imidazo[4,5-c][1,7]naphthyridin-1-yl)benzo[d]thiazol-2-amine at 3 mg/kg, iv measured 8 hrs post dose; type: ADME, organism-based; conditions: in vivo
[28] = Drug level in bile-duct cannulated Sprague-Dawley rat liver treated with N-(1-morpholinopropan-2-yl)-6-(8-(thiophen-2-yl)-1H-imidazo[4,5-c][1,7]naphthyridin-1-yl)benzo[d]thiazol-2-amine at 3 mg/kg, iv measured 8 hrs post dose; type: ADME, organism-based; conditions: in vivo
[29] = Drug level in bile-duct cannulated Sprague-Dawley rat urine treated with N-(1-morpholinopropan-2-yl)-6-(8-(thiophen-2-yl)-1H-imidazo[4,5-c][1,7]naphthyridin-1-yl)benzo[d]thiazol-2-amine at 3 mg/kg, iv measured 8 hrs post dose; type: ADME, organism-based; conditions: in vivo
[30] = Drug level in bile-duct cannulated Sprague-Dawley rat kidney treated with N-(1-morpholinopropan-2-yl)-6-(8-(thiophen-2-yl)-1H-imidazo[4,5-c][1,7]naphthyridin-1-yl)benzo[d]thiazol-2-amine at 3 mg/kg, iv measured 8 hrs post dose; type: ADME, organism-based; conditions: in vivo

T1 sequence (P41279 whole entry, the tested form may be a part): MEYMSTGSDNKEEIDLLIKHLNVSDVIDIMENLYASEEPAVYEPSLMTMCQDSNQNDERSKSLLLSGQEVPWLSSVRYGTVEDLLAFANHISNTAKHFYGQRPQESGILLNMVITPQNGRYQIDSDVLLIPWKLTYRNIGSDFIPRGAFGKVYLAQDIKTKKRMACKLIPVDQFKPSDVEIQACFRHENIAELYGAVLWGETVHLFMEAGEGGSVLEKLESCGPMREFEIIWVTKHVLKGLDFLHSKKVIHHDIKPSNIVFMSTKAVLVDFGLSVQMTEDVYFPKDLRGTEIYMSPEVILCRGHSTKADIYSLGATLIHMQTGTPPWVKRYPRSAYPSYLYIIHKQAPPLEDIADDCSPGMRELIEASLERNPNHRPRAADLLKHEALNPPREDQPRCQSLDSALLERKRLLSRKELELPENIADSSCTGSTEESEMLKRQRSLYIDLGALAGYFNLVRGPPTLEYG
Sequence of MAP kinase-interacting serine/threonine-protein kinase 2 (Q9HBH9 whole entry, the tested form may be a part): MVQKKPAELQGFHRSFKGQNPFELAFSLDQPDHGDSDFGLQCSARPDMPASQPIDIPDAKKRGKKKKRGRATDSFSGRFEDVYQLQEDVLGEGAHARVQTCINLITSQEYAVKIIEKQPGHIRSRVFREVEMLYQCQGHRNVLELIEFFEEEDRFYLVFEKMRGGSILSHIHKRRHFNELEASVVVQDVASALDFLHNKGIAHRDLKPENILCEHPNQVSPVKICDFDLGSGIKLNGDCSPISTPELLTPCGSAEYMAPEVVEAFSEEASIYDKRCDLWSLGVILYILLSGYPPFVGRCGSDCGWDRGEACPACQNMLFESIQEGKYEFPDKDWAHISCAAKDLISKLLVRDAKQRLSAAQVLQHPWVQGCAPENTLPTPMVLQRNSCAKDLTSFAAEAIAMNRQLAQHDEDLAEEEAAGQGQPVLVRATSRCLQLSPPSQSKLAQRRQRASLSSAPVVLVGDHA

## c1nc2ccc(-n3cnc4cnc5cnc(-c6cn[nH]c6)cc5c43)cc2[nH]1
[1]
  IC50: 150 nM

## CC(CN1CCOCC1)Nc1nc2ccc(-n3cnc4cnc5cnc(-c6cccs6)cc5c43)cc2s1 (configuration not stated)
[2]
  logP: 5.1
[3]
  IC50: 280 nM
[4]
  fraction unbound at 4 h, 5 µM: < 0.01
[1]
  IC50: 22 nM
[5]
  clearance: 40 mL/min/kg
[6]
  dose excreted at 8 h: 1%
[7]
  solubility thermodynamic at 16 h: 13 µM (≈ 6.86 µg/mL)
[8]
  remaining at 1 h, 5 µM: 66%
[9]
  IC50: 290 nM
[10]
  remaining at 1 h: 86%
[11]
  dose excreted at 8 h: 4%
[12]
  dose excreted: 0.63%
[13]
  dose excreted: 0.63%
[14]
  solubility thermodynamic at 16 h: 261 µM (≈ 138 µg/mL)
[15]
  IC50: > 10000 nM
[16]
  remaining at 4 h: 68%
[17]
  half-life at 5 µM: < 3 min

## N#CCc1ccc(-n2cnc3cnc4cc(Cl)c(-c5ccsc5)cc4c32)cc1
[2]
  logP: 5.4
[1]
  IC50: 800 nM

## C[C@@H](CN1CCOCC1)Nc1ccc2cc(-n3cnc4cnc5cnc(-c6ccncc6)cc5c43)ccc2n1
[3]
  IC50: 620 nM
[1]
  IC50: 38 nM
[9]
  IC50: 1250 nM

## Cc1ccc(-c2cc3c(cn2)ncc2ncn(-c4ccc5nc[nH]c5c4)c23)cc1
[1]
  IC50: 1300 nM

## Clc1cc2c(cn1)ncc1ncn(-c3ccc4nc[nH]c4c3)c12
[1]
  IC50: > 10000 nM

## CC(CN1CCOCC1)Nc1nc2ccc(-n3cnc4cnc5cnc(-c6ccccc6)cc5c43)cc2s1 (configuration not stated)
[2]
  logP: 4.4
[3]
  IC50: 120 nM
[4]
  fraction unbound at 4 h, 5 µM: < 0.01
[1]
  IC50: 9 nM
[7]
  solubility thermodynamic at 16 h: 9 µM (≈ 4.69 µg/mL)
[9]
  IC50: 130 nM
[14]
  solubility thermodynamic at 16 h: > 1000 µM
[15]
  IC50: 1010 nM

## c1cncc(-c2cc3c(cn2)ncc2ncn(-c4ccc5nc[nH]c5c4)c23)c1
[1]
  IC50: 670 nM

## c1ccc(-c2cc3c(cn2)ncc2ncn(-c4ccc5nc[nH]c5c4)c23)cc1
[1]
  IC50: 90 nM

## c1nc2ccc(-n3cnc4cnc5cnc(N6CCCCC6)cc5c43)cc2[nH]1
[1]
  IC50: 3500 nM

## c1nc2ccc(-n3cnc4cnc5cnc(-c6ccsc6)cc5c43)cc2[nH]1
[2]
  logP: 4
[1]
  IC50: 40 nM

## Cc1cnc(NC(=O)C2=C(O)c3ccccc3S(=O)(=O)N2C)s1
Canis familiaris
  Activity: Active

## c1ccc(-c2cc3c(cn2)ncc2ncn(-c4ccc5ncccc5c4)c23)cc1
[1]
  IC50: 96 nM
[7]
  solubility thermodynamic at 16 h: < 4 µM
[14]
  solubility thermodynamic at 16 h: < 4 µM

## C1=C(c2cc3c(cn2)ncc2ncn(-c4ccc5nc[nH]c5c4)c23)CCCC1
[1]
  IC50: 1300 nM

## N#CCc1ccc(-n2cnc3cnc4cnc(-c5ccsc5)cc4c32)cc1
[2]
  logP: 3.9
[1]
  IC50: 50 nM

## Cc1cccc(-c2cc3c(cn2)ncc2ncn(-c4ccc5nc[nH]c5c4)c23)c1
[1]
  IC50: 200 nM

## c1cc(-c2cc3c(cn2)ncc2ncn(-c4ccc5nc[nH]c5c4)c23)ccn1
[1]
  IC50: 100 nM

## Cc1nc2ccc(-n3cnc4cnc5cnc(-c6ccccc6)cc5c43)cc2s1
[1]
  IC50: 80 nM
[7]
  solubility thermodynamic at 16 h: < 4 µM
[14]
  solubility thermodynamic at 16 h: < 4 µM

## c1cnc2ccc(-n3cnc4cnc5cnc(-c6ccsc6)cc5c43)cc2c1
[18]
  IC50: 61 nM
[2]
  logP: 4.2
[3]
  IC50: 540 nM
[4]
  fraction unbound at 4 h, 5 µM: < 0.01
[1]
  IC50: 20 nM
[19]
  IC50: < 1400 nM
[7]
  solubility thermodynamic at 16 h: < 4 µM
[9]
  IC50: 440 nM
[14]
  solubility thermodynamic at 16 h: 6 µM (≈ 2.28 µg/mL)
[15]
  IC50: 1780 nM
[20]
  IC50: < 340 nM
[21]
  IC50: > 25000 nM
[22]
  IC50: > 10000 nM

## CC(CN1CCOCC1)Nc1nc2ccc(-n3cnc4c(=O)[nH]c5cnc(-c6ccncc6)cc5c43)cc2s1 (configuration not stated)
[23]
  Drug metabolism: Metabolite_Detected
[24]
  Drug metabolism: Metabolite_Detected
[25]
  Drug metabolism: Metabolite_Detected
[26]
  Drug metabolism: Metabolite_Detected

## C[C@H](CN1CCOCC1)Nc1ccc2cc(-n3cnc4cnc5cnc(-c6ccncc6)cc5c43)ccc2n1
[2]
  logP: 3.2
[3]
  IC50: 30 nM
[1]
  IC50: 4 nM
[5]
  clearance: 221 mL/min/kg
[7]
  solubility thermodynamic at 16 h: 135 µM (≈ 69.7 µg/mL)
[9]
  IC50: 30 nM
[14]
  solubility thermodynamic at 16 h: > 1000 µM
[15]
  IC50: 80 nM

## c1nc2ccc(-n3cnc4cnc5cnc(-c6cnsc6)cc5c43)cc2[nH]1
[1]
  IC50: 160 nM

## N#CCc1ccc(-n2cnc3cnc4ccc(-c5ccsc5)cc4c32)cc1
[2]
  logP: 4.9
[1]
  IC50: 2600 nM

## CC(CN1CCOCC1)Nc1nc2ccc(-n3cnc4c(=O)[nH]c5cnc(-c6cccs6)cc5c43)cc2s1 (configuration not stated)
[27]
  Drug metabolism: Metabolite_Detected
[28]
  Drug metabolism: Metabolite_Detected
[29]
  Drug metabolism: Metabolite_Detected
[30]
  Drug metabolism: Metabolite_Detected
